Assays:
[1] = Selectivity ratio of Ki for factor 10a to Ki for human recombinant factor 9a
[2] = Metabolic stability in human liver assessed as turnover; format: ADME, tissue-based; details: read-out: Stability
[3] = Selectivity ratio of Ki for uPA to Ki for human recombinant factor 9a
[4] = test system: Plasma; assay: Anticoagulant potency in human plasma assessed as concentration required to double the […]; format: functional
Outline: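 Citrated plasma from healthy volunteers, centrifuged at 2000g for 10 min and held on ice. Plasma incubated 1 min at 37 C, aPTT reagent (FSL) added, then 3 min at 37 C. Clotting started with 0.025 M CaCl2. Clot formation read at 660 nm on an automated coagulation analyzer.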

[5] = Half life in anesthetized Sprague-Dawley rat at 5 mg/kg, iv; format: ADME, organism-based; design: dose 5 mg/kg, route intravenous; details: in vivo
Outline: (§1)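 Bolus iv injection over 15 s into anesthetised rats, 3 per group. Citrated blood taken under anesthesia predose and at 2, 5, 15, 30 min and 1, 2, 3 h. Plasma obtained by centrifugation at 1700g, 20 C, 5 min, then stored at -80 C. Two acetonitrile precipitations before drug measurement. Parameters derived by noncompartmental analysis of concentration–time curve.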

[6] = molecular target: Urokinase-type plasminogen activator (Homo sapiens, UniProt P00749)
[7] = AUC (0 to infinity) in anesthetized Sprague-Dawley rat at 5 mg/kg, iv; format: ADME, organism-based; design: dose 5 mg/kg, route intravenous, time infinity; details: plasma; outline: as §1
[8] = molecular target: Coagulation factor IX (Homo sapiens, UniProt P00740); assay: Inhibition of human recombinant factor 9a by amidolytic assay
[9] = test system: Plasma; assay: Anticoagulant potency in human plasma assessed as concentration required to double the thrombin time; format: functional
Outline: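 Plasma from citrated blood of healthy volunteers, centrifuged at 2000g for 10 min and kept on ice. Plasma incubated 2 min at 37 C, then thrombin reagent added. Clotting time monitored at 660 nm on an automated analyzer.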

[10] = molecular target: Coagulation factor X (Homo sapiens, UniProt P00742); assay: Inhibition of factor 10a by amidolytic assay
Outline: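 […] taken as the mean of at least three experiments. Variation between runs stated as under 10%.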

[11] = Protein binding in human plasma; format: ADME, cell-free; details: read-out: PPB (converted)
[12] = Cmax in anesthetized Sprague-Dawley rat at 5 mg/kg, iv; format: ADME, organism-based; design: dose 5 mg/kg, route intravenous; details: in vivo; outline: as §1
[13] = Clearance in anesthetized Sprague-Dawley rat at 5 mg/kg, iv; format: ADME, organism-based; design: dose 5 mg/kg, route intravenous; details: in vivo; outline: as §1
[14] = test system: Plasma; assay: Anticoagulant potency in human plasma assessed as concentration required to double the prothrombin time; format: functional
Outline: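 Citrated plasma from healthy volunteers, centrifuged at 2000g for 10 min and held on ice. Plasma incubated 3 min at 37 C before addition of thromboplastin PT reagent (Thromborel S). Clot formation followed at 660 nm in an automated coagulation analyzer.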

Coagulation factor X, sequence (P00742 41-179 limits assumed): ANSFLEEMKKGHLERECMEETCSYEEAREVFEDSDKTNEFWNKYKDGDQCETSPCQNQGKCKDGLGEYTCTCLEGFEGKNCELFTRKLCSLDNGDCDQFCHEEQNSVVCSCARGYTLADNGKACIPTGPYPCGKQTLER
Coagulation factor X, sequence (P00742 235-488 limits assumed): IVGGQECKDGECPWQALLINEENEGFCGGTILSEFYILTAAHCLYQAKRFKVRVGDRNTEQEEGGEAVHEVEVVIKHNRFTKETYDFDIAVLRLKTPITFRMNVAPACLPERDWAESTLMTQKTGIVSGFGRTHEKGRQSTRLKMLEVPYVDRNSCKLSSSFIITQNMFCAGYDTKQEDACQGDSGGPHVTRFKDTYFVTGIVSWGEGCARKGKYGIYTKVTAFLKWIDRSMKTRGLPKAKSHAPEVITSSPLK
Coagulation factor IX, sequence (P00740 47-191 limits assumed): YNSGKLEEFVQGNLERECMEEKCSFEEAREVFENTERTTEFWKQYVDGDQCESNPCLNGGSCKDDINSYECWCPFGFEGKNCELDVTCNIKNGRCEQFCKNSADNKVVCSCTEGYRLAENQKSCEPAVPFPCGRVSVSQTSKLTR
Coagulation factor IX, sequence (P00740 227-461 limits assumed): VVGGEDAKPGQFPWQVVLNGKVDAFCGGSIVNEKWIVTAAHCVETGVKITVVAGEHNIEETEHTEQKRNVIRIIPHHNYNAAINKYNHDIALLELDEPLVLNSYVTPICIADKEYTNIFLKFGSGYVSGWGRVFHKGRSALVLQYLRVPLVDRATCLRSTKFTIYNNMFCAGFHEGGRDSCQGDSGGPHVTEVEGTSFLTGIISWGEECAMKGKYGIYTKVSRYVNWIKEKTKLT

Ratio Ki [1]	metabolised [2]	Ratio Ki [3]	half-life [5]	Ki [6]	AUC(0-inf) [7]	Ki [8]	Ki [10]	fraction unbound [11]	Cmax [12]	clearance [13]	SMILES	Activity [4]	Activity [9]	Activity [14]
205	18%	17	2.1 h	169 nM	0.951 µM·h	10 nM	2050 nM	0.04	5.19 µM	129 mL/min/kg	Cc1cc(NC(=O)OCC(Oc2cccc3sc(C(=N)N)cc23)c2ccccc2)n(C)n1 (centres undefined)	12.8 µM	60 µM	57 µM
213	11%	98	5.5 h	780 nM	5.19 µM·h	8 nM	1700 nM	–	10.5 µM	32.4 mL/min/kg	N=C(N)c1cc2c(OC(COC(=O)Nc3ccc(F)cc3)c3ccccc3)cccc2s1 (centres undefined)	–	–	–

Source: ChEMBL document CHEMBL1156932, “Structure based drug design: development of potent and selective factor IXa (FIXa) inhibitors” (J Med Chem, 2010)
